# High-throughput results: PubChem, Sanford-Burnham Center for Chemical Genomics
# This is a sample that favours compounds with a hit; in the whole collection about 1.5% have one here.
# TRAIL sens C8: sensitizes caspase-8 expressing cells to TRAIL. NB7+C8 cells + TRAIL, ATPlite viability luminescence. inhibition (viability loss, TRAIL sensitization), % at 10 µM. 1% of 360,000 active. AID 624354;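 active means compounds causing at least 50% loss of cell viability in the single-dose screen, relative to plate controls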
# FLuc act counter: firefly luciferase counter-screen for stimulation assays; ATPlite luciferase biochemical, luminescence, 10 min; 0 = ATP-free wells, 1 = DMSO control; activation factor at 10 µM; 200,000 tested, under 10 active;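 active means luciferase activation factor, scaled between plate controls, of at least 2 with compound at 10 µM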
# Target sequence (P08659 whole entry, looked up): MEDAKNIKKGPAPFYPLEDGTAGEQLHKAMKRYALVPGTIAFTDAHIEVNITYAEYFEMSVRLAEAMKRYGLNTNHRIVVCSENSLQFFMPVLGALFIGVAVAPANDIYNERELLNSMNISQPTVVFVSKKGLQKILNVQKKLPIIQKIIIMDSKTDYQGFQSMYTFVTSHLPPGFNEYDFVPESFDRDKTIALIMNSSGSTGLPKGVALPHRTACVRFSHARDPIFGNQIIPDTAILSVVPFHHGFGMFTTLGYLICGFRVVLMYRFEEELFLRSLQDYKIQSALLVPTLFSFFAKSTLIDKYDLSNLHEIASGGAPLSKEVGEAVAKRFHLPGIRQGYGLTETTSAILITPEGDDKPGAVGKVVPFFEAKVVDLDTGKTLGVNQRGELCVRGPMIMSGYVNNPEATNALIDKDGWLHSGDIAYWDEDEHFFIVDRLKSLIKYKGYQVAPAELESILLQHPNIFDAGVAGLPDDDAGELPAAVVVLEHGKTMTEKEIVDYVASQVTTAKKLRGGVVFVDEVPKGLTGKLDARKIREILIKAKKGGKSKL
#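 System: cell-free luciferase reagent; medium: PBS as buffer for the ATP substrate; doses: test compounds dosed from 2 mM stocks in 100% DMSO; incubation: 10 min, room temperature; measured by: luminescence from luciferase reaction; read-out: luciferase activation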
# PPC-1+TRAIL kill: compounds killing PPC-1 cancer cells with TRAIL present (potentiator screen, no TRAIL-free arm); 0.41% of 220,000 active; cell killing (% activity), % at 4 µM or 5 µM; PPC-1 cells + TRAIL, ATPLite viability luminescence; AID 1443;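 active means cell killing above 50% in the first pass at 4 µM, then a duplicate retest at 5 µM averaging 50% or more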;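 further: plate controls were cells with TRAIL plus DMSO for no effect and medium-only wells lacking cells for full effect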
# FLuc inh counter: counter-screen for luciferase assay inhibitors: firefly luciferase inhibition. P08659. ATPLite firefly luciferase biochemical luminescence, 10 min. inhibition, % at 10 µM. 1.5% of 200,000 active. AID 1006;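 active means inhibition above about 50% when tested at 10 µM, limit read from the data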
# * = called active by the depositor; x = no result shown.
SMILES,TRAIL sens C8,FLuc act counter,PPC-1+TRAIL kill,FLuc inh counter
Cc1ccc(C(N)=Nc2ccccc2)cc1,-6,x,1,x
O=C(/C=C/c1cccs1)Nc1nc(-c2ccccc2)cs1,6,1,12,4
CCS(=O)(=O)N1CCN(c2cc3c(cc2[N+](=O)[O-])n(C)c(=O)n3C)CC1,0,1,-1,-3
Cc1cc(Cl)ccc1NC(=O)c1ccc2c(c1)OCO2,4,x,x,x
c1cc(-c2cc3cc(N4CCOCC4)ccc3o2)cs1,79*,x,x,x
COc1ccc2oc(-c3ccc(NC(=O)c4ccc(N5CCOCC5)c([N+](=O)[O-])c4)cc3)nc2c1,50*,1.1,14,-9
Cc1cnc(C(=O)Nc2ccc(N3CCCCC3)cc2)cn1,19,0.5,5,55*
CCOC(=O)/C(=C\c1cccnc1)C(=O)c1cc(C(C)=O)c(Nc2ccccc2)s1,94*,1.1,12,-5
CCOc1ccc(C(=O)Nc2nnc(SCC(=O)NCC3CCCO3)s2)cc1 (configuration not stated),92*,x,x,x
CCCCCC(=O)N/N=C/c1ccc([N+](=O)[O-])o1,12,1.1,x,-6
O=C(Nc1ccccc1NC(=O)c1ccc(F)cc1)c1ccc(F)cc1,-18,x,x,x
O=C(N/N=C/c1ccc([N+](=O)[O-])s1)c1ccncc1,29,1,18,-3
O=C(N/N=C/c1cccc([N+](=O)[O-])c1)c1ccccc1-n1cccc1,5,1,3,-2
COc1ccc(/C=C/c2cc(-c3ccc(C)cc3)o[n+]2C)cc1,74*,1.1,42,-7
CC1(C(=O)NS(=O)(=O)C2CC2)CCCN(C(=O)C2(c3ccc(Cl)cc3)CCCC2)C1 (configuration not stated),-18,x,x,x
CCN(CC)CCCNC(=O)c1nn2c(C(F)(F)F)cc(-c3ccccc3)nc2c1Cl,16,x,x,x
O=C(Nc1nccs1)c1ccc(-c2ccc(Cl)cc2Cl)o1,-1,0.3,42,69*
O=C(OCc1c(-c2ccccc2)ncc2ccccc12)c1cccs1,-1,x,x,x
O=C(Nc1nc2ccccc2s1)c1ccc(OCC2CCCO2)cc1 (configuration not stated),67*,0.3,22,74*
Cc1ccc(C(=O)ONc2ccc(N=O)cc2)cc1,-5,0,15,97*
CC(=NNc1ccc2ccccc2n1)c1ccccc1O,77*,x,x,x
CCOc1ccc(C(=O)Nn2cnnc2)cc1,2,1,18,1
Cc1cc(C)c(S(=O)(=O)/N=C2\C=C(Nc3ccc(C(=O)O)cc3)C(=O)c3ccccc32)c(C)c1,58*,x,x,x
COC(=O)c1cc(C(=O)c2cc(F)ccc2O)cn2c(=O)c3c(C)c(C)sc3nc12,12,x,-7,x
C=CCOc1ccc(/C=C/C(C)=N\O)cc1,61*,0.4,31,61*
SMILES,TRAIL sens C8,FLuc act counter,PPC-1+TRAIL kill,FLuc inh counter
COc1ccc(-c2cc(C(=O)c3c(N)n(C)c(=O)n(C)c3=O)c3ccccc3n2)cc1OC,35,0.4,7,62*
Cc1ccc(Nc2nnc(SCC(=O)c3c(N)n(C4CC4)c(=O)[nH]c3=O)s2)cc1C,55*,x,x,x
Cc1cc(C)nc(N/N=C/c2ccccc2Cl)n1,2,x,29,x
COc1cc(OC)cc(-c2nc3ccccc3c(=O)o2)c1,-4,0.9,3,8
Clc1ccc(-c2nnc(-c3ccccc3Cl)o2)cc1,47,0.3,24,74*
CC(C)COC(=O)N(C)C[C@H]1OCc2cnnn2CCCC(=O)N([C@@H](C)CO)C[C@H]1C,-1,x,x,x
O=c1[nH]c2ccccc2nc1/C=C/c1ccccc1,34,0.4,18,60*
COc1ccc(/C=C2\CCC(C3CCCC3)C2=O)c(OC)c1OC (configuration not stated),4,x,x,x
O=C(/C=C/[C@H]1O[C@@H](n2cnc3c(NC(=O)c4ccccc4)ncnc32)[C@H](O)[C@@H]1O)NCC1CCCO1 (some centres not stated),54*,x,x,x
CC(=O)Nc1ccc(NC(=O)C2CCN(C(=O)c3cccs3)CC2)cc1,-2,1.1,11,-9
Cc1ccc2c(CC(=O)N(C)c3c(N)n(Cc4ccccc4)c(=O)[nH]c3=O)coc2c1,14,x,x,x
Cc1cccc(C(=O)Nc2ccc(S(=O)(=O)N3CCOCC3)cc2C)c1,2,x,x,x
CS(=O)(=O)Nc1cccc(NC(=O)C2Cc3c(-c4ccccc4)ccnc3O2)c1 (configuration not stated),57*,x,x,x
O=C(/C=C/c1ccccc1Cl)c1ccc[nH]1,11,0.5,26,48
COc1ccc(C(=O)Nc2c(N)nc[nH]c2=O)cc1,-5,x,x,x
Oc1c(N=NC(=S)Nc2ccccc2F)c2ccccc2n1Cc1ccccc1Cl,18,1,13,0
CS(=O)(=O)N(CC(=O)N1CCCCCC1)c1cc(Cl)ccc1Cl,-11,x,x,x
CC(C)CNS(=O)(=O)c1cc(C(=O)OCC(=O)c2ccc3c(c2)OCCO3)c(Cl)cc1Cl,-5,0.9,19,6
Cn1cccc1/C=C1\SC(=O)N(c2ccccc2)C1=O,28,0.5,14,52*
CCC(C)(C)NC(=O)C(Sc1ccccc1)c1ccccc1 (configuration not stated),-1,1,24,-4
COC(=O)c1cccc(NC(=O)c2onc3c2CCCC3)c1,29,0.4,32,62*
O=C(CCl)N(Cc1ccccc1)c1ccccc1,96*,1,12,0
COc1ccc(/C=C/c2nc(S(=O)(=O)c3ccccc3)c(N(C)C)o2)cc1,3,x,x,x
CCC(C)NC(=O)c1ccc2c(Cl)c3c(nc2c1)CCC3 (configuration not stated),41,x,18,x
Nc1ccc2nc(-c3ccc(N)c(Cl)c3)[nH]c2c1,31,0.5,40,52*
SMILES,TRAIL sens C8,FLuc act counter,PPC-1+TRAIL kill,FLuc inh counter
COC1=CC(=O)C=C(OC)C1=O,-19,x,x,x
COc1cccc(/C=N/NC(=O)c2ccc([N+](=O)[O-])cc2Cl)c1O,55*,0.9,12,6
c1ccc(COc2ncnc3c2ncn3CCCNCC(c2ccccc2)c2ccccc2)cc1,63*,x,x,x
CCN1CCN(c2c(Cl)cccc2NC(=O)c2ccc([N+](=O)[O-])o2)CC1,59*,x,x,x
CCc1nnc(NC(=O)c2ccc3ncsc3c2)s1,0,x,4,x
Cc1ccc(C(=O)NCC(=O)OCC(=O)Nc2cc(S(=O)(=O)N3CCOCC3)ccc2C)cc1,1,x,x,x
Cc1ccc(/C(N)=N/OC(=O)c2cccc(Cn3cc(C(F)(F)F)ccc3=O)c2)cc1,81*,x,4,x
CCOC(=O)C1=C(O)/C(=C/c2cn(CC(=O)NCC3CCCO3)c3ccccc23)SC1=Nc1ccc(C)cc1 (configuration not stated),57*,x,x,x
CCN(CC)c1ccc(/C=N/NC(=O)c2ccco2)cc1,52*,0.2,30,79*
O=C(/C=C/c1ccc(Br)cc1)c1ccco1,-1,0.8,5,18
O=C(CN1C(=O)/C(=C/c2ccco2)SC1=S)NC1CCS(=O)(=O)C1 (configuration not stated),-12,x,x,x
CN(C)/C=C/C(=O)c1ccc(Oc2ccccc2)cc1,19,0.3,8,75*
CC(C)c1ccc(C(=O)Nc2cccnc2)cc1,49*,x,x,x
Nc1nn(-c2cccc(F)n2)cc1-c1ccccc1,33,0.4,25,64*
Clc1ccc(-n2cnc3c(Cl)ncnc32)cc1Cl,74*,x,x,x
CCNC(=O)COC(=O)c1ccc(-c2nc3ccccc3s2)s1,11,0.1,29,87*
O=C(C#Cc1cccc([N+](=O)[O-])c1)c1ccccc1,83*,1,9,0
Nc1ccc2nn(-c3ccccc3)nc2c1,22,0.4,21,60*
CCOc1ccc(NC(=O)Nc2cccnc2)cc1,58*,0.2,49,77*
